Screening data (PubChem BioAssay)
RGS4 pot: potentiators or activators of RGS4; 310,000 tested, 0.92% active; AID 463111; HEK293 M3R/inducible RGS4, carbachol calcium flux Fluo4; stronger effect = lower value; B-score at 10 µM;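 active means B-score of the integrated calcium signal more than 4 SD below the library mean, with starting fluorescence not abnormally high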;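 further: negative B-score means reduced calcium response which marks RGS4 activation or potentiation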
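test system = M3R-expressing HEK293 line, RGS4 induced by doxycycline | probe or stimulus = carbachol at ECmax as muscarinic agonist stimulus | timing = dye loading 30 min 37 °C, buffer rest 30 min RT | signal = calcium dye Fluo4 fluorescence | evaluation = B score from integrated fluorescence ratio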
MrgX1 PAM: allosterically activates human MrgX1 receptor signaling; Q96LB2; MrgX1-HEK293, Fluo-4 calcium flux, FDSS; stronger effect = higher value; B-score at 10 µM; 310,000 tested, 0.63% active; AID 588675;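 active means plate-corrected calcium response at least 3 library SD above typical, normal starting fluorescence, not activating the receptor alone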;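 further: compound read alongside a low EC10 to EC30 dose of BAM8-22 agonist; peak minus trough fluorescence over baseline measured at the second addition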
Target sequence (Q96LB2 whole entry, looked up): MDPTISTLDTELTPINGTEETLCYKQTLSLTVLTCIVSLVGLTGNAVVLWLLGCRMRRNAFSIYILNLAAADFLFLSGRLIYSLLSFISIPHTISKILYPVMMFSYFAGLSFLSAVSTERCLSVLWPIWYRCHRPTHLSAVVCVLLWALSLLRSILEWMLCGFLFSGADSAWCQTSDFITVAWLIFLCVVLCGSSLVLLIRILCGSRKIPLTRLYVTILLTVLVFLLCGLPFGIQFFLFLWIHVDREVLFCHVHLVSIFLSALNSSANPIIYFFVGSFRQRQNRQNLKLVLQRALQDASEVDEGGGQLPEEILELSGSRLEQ
RGS4 block: human RGS4 inhibition; P49798; HEK293 M3R/RGS4 inducible, Fluo-4 calcium flux; stronger effect = higher value; triggered by carbachol at its EC20; B-score at 10 µM; 310,000 tested, 0.45% active; AID 463165;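 active means B-score, a plate-corrected calcium signal, over three deviations above library mean, with baseline fluorescence within five deviations of library mean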;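 further: RGS4 expression induced by doxycycline in cells with stable M3 receptor; B-score is computed from the integrated fluorescence ratio over baseline after carbachol; higher B-score means a larger calcium signal and so more RGS4 inhibition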
Target sequence (P49798 whole entry, looked up): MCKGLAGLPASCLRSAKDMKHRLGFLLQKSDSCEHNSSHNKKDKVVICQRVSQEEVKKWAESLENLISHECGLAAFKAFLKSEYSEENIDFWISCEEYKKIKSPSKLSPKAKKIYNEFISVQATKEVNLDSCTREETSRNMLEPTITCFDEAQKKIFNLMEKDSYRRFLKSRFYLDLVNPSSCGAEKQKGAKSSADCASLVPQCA
MrgX1 antagonist: antagonists of human MrgX1 receptor; Q96LB2; MRGX1-HEK293 calcium flux, Fluo-4, BAM8-22 antagonism; stronger effect = lower value; B-score at 10 µM; 310,000 tested, 1.3% active;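 active means calcium-response B-score plate-corrected more than 3 library SD below zero, starting fluorescence within 5 deviations, no agonist response on first addition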;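 further: peak minus trough fluorescence over baseline after final BAM8-22 challenge near maximal dose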
MrgX1 agonist: agonists of human MrgX1 receptor; 310,000 tested, 0.44% active; AID 588627; B-score at 10 µM; MrgX1-HEK293 cells, Fluo-4 calcium fluorescence, agonist mode; stronger effect = higher value; Q96LB2;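 active means calcium response B-score plate-corrected fluorescence ratio at least 3 library SD, with starting fluorescence B-score inside 5 SD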
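Test system: Stable human MrgX1 HEK293 cell line | Schedule: Overnight plating before 1 h dye loading | Read-out basis: Baseline-normalised fluorescence change ratio, B-scored | Detection: Kinetic calcium dye fluorescence, Fluo-4 NW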
A number is an active result; 0 = inactive; - = no result shown. Hits are enriched below; roughly 3.5% of the tested compounds scored in any of these assays.

SMILES | RGS4 pot | MrgX1 PAM | RGS4 block | MrgX1 antagonist | MrgX1 agonist
Cc1ccccc1NC(=O)C1c2ccccc2Oc2ccccc21 | 0 | 0 | 0 | 0 | 0
Fc1ccc(NC(=S)Nc2ccc(F)c(Cl)c2)cc1Cl | 0 | 0 | 0 | -4.8 | 0
CC(C)(C#CC(O)(c1ccccc1)c1ccccc1)N1CCCCC1 | -7.09 | 0 | 0 | 0 | 0
CCN(CC)CCCNc1ncnc2ccccc12 | 0 | 0 | 0 | 0 | 0
CC1CC(=O)C2=C(C1)Nc1ncnn1C2c1ccccc1 (stereo not given) | 0 | 0 | 0 | 0 | 0
O=C(Nc1nc(-c2ccccc2)cs1)c1ccco1 | 0 | 0 | 0 | 0 | 0
O=C(CCC(=O)N(CC(=O)NC1CCCCC1)Cc1cccs1)Nc1nccs1 | 0 | 0 | 0 | 0 | 0
CCCn1nc([N+](=O)[O-])c(C(C#N)c2nc3ccccc3s2)c(Cl)c1=O (stereo not given) | 0 | 0 | 0 | 0 | 29
Cc1nn(C)c(C(=O)Nc2cccc(Nc3ccccc3)c2)c1[N+](=O)[O-] | 0 | 0 | 0 | 0 | 0
CC(=O)NC(CC(=O)N1CCN(C(C)=O)CC1)c1ccccc1 (stereo not given) | 0 | 0 | 0 | 0 | 0
CC(=O)c1cccc(Nc2nc(-c3sc(N)nc3C)cs2)c1 | -7.22 | 0 | 0 | 0 | 0
COC(=O)C1CSC(C(=O)OC)N1C(=O)Nc1ccccc1 (stereo not given) | 0 | 0 | 0 | 0 | 0
O=C1/C(=C/c2c[nH]c3ccccc23)CCC/C1=C\c1c[nH]c2ccccc12 | 0 | 8.6 | 0 | 0 | 0
CN(C)NC(=S)Nc1ccc(Cl)cc1 | 0 | 0 | 0 | -6 | 0
N#CC1=C(SCC(=O)NCc2ccccc2)NC(=O)CC1c1ccco1 (stereo not given) | 0 | 0 | 0 | 0 | 0
Cc1ccc(-c2nc(CS(=O)CC(=O)NCCC(C)C)c(C)o2)cc1 (stereo not given) | 0 | 0 | 0 | 0 | 0
Cc1oc(C)c2c(=O)ccc3c(c12)OC(N)=C(C#N)C3c1ccccc1 (stereo not given) | 0 | 0 | 0 | 0 | 49
CC/C(CC(C)(C)c1ccccc1)=N\O | 0 | 0 | 0 | 0 | 0
CC(=O)N1CCN(C2=Nc3cccc4cccc2c34)CC1 | 0 | 0 | 0 | 0 | 0
CCN1/C(=C/c2cc[n+](C)cc2)C=Cc2cc(C)ccc21 | - | 0 | - | -6.98 | 0
CC1(C)C=Cc2cc(-c3coc4cc(O)cc(O)c4c3=O)cc(O)c2O1 | 0 | 0 | 0 | -5.3 | 0
COc1cc(OC)c(C(=O)Nc2ccncc2)cc1OC | 0 | 0 | 0 | 0 | 0
Cc1ccc(S(=O)(=O)Nc2cccc(C(=O)NCc3ccccn3)c2)cc1F | 0 | 0 | 0 | 0 | 0
CCOC(=O)Cc1csc(NC(=O)CSc2nccn2C)n1 | 0 | 0 | 0 | 0 | 0
O=C(Cn1c(CO)nc2ccccc21)NC1CCCCCC1 | 0 | 0 | 0 | -10 | 0
SMILES | RGS4 pot | MrgX1 PAM | RGS4 block | MrgX1 antagonist | MrgX1 agonist
CC(=O)N1N=C(c2ccccc2)CC1c1cn(Cc2ccccc2)c2ccccc12 (stereo not given) | 0 | 0 | 0 | -4.6 | 0
O=C(O)CSc1ncnc2scc(-c3ccccc3)c12 | 0 | 0 | 0 | 0 | 0
CC(C)CN1C(=S)SC(C)(C)C1n1oc(=O)n(-c2ccc(Cl)cc2)c1=O (stereo not given) | -11 | 0 | 0 | 0 | 0
COc1ccccc1NC(=S)N/N=C/c1ccc(O)cc1 | 0 | 8.97 | 0 | 0 | 0
O=C(CC1SC(=Nc2ccccc2)N(CCCO)C1=O)Nc1ccc(Cl)cc1 (stereo not given) | -9.1 | 0 | 0 | -4.6 | 0
O=C(N/N=C/c1ccc2cccc(OCc3ccccc3)c2n1)c1ccc(Br)cc1 | -10.4 | 0 | 0 | 0 | 0
Cc1ccc(NC(=O)CN2C(=O)CC(C)S(=O)(=O)c3ccccc32)cc1 (stereo not given) | 0 | 0 | 0 | 0 | 0
CCOC(=O)c1sc2nc(C)nc(N3CCCCC3C)c2c1C (stereo not given) | -7.3 | 0 | 0 | 0 | 0
CCOc1c(Br)cc(CNc2ccc3c(c2)OCCO3)cc1OC | 0 | 0 | 0 | 0 | 0
C#CCOCCOCCOCCNc1nc(N2CCN(C(=O)CCCCCCCCCCNC(=O)[C@H]([C@@H](C)CC)n3cc(CCCCN=C(N)N)nn3)CC2)nc(N2CCN(C(=O)CCCCCCCCCCNC(=O)[C@H](CCCCN)n3cc(C)nn3)CC2)n1 | - | 0 | - | 0 | 122
COc1ccc(NC(=O)CSc2nnc(Cn3nnc4ccccc43)n2C)cc1 | - | 0 | - | 0 | 0
CCOc1ccc(CSC(=N)N)cc1[N+](=O)[O-] | 0 | 0 | 0 | 0 | 46
O=C(NNC(=O)c1cccc(S(=O)(=O)N2CCN(c3ccccc3)CC2)c1)c1ccc(Cl)cc1 | 0 | 0 | 0 | 0 | 0
O=C(CCC(=O)OCC(=O)c1ccc([N+](=O)[O-])cc1)Nc1ccccc1Cl | 0 | 0 | 0 | -5.5 | 0
CCN(CC(=O)Nc1cccc(C(C)=O)c1)S(=O)(=O)c1ccc(C)cc1 | 0 | 0 | 0 | 0 | 0
CN1CCN(c2ccccc2NC(=O)c2ccc(-c3cccc(Cl)c3)o2)CC1 | -8.49 | 0 | 0 | 0 | 0
O=C(c1ccco1)N(Cc1ccc([N+](=O)[O-])cc1)c1ccc(Cl)cc1 | 0 | 0 | 0 | 0 | 0
O=C(/C=C/c1ccc([N+](=O)[O-])cc1)/C=C/c1ccco1 | 0 | 0 | 15.7 | 0 | 0
CC(C)(C)C(=O)NCCCc1nc2ccccc2n1CCCOc1ccc(Cl)cc1 | 0 | 0 | 0 | -5.09 | 0
COc1ccc(/C=C2/SC(=S)N(NS(=O)(=O)c3ccc(C)cc3)C2=O)cc1 | -8.4 | 0 | 0 | -5.2 | 0
CCn1ccnc1CN(C)C(=O)C1CCC(=O)N(Cc2cccc(F)c2)C1 (stereo not given) | 0 | 0 | 0 | 0 | 0
Cc1cccc2[nH]c3c(=O)n(CCN4CCNCC4)cnc3c12 | 0 | 0 | 0 | 0 | 0
COc1ccccc1NC(=O)C1CCCN(c2cnccn2)C1 (stereo not given) | 0 | 0 | 0 | 0 | 0
CCCC1=Nc2cc(C(=O)N3CCN(c4ccccn4)CC3)ccc2Sc2ccc(C)cc21 | -7.5 | 0 | 0 | 0 | 0
Cc1cc(C(=O)COC(=O)COc2ccc(C#N)cc2)c(C)n1C1CC1 | 0 | 0 | 0 | 0 | 0
SMILES | RGS4 pot | MrgX1 PAM | RGS4 block | MrgX1 antagonist | MrgX1 agonist
CCc1cc2c3c(c(=O)oc2cc1O)CCCC3 | 0 | 0 | 0 | -5.55 | 0
Cc1c(C(=O)NCCS(=O)(=O)N2CCN(c3ccccc3F)CC2)cccc1[N+](=O)[O-] | 0 | 0 | 0 | 0 | 0
COc1ccc(-c2cc(C(F)(F)F)c3c(n2)sc2c(O)cc(=O)[nH]c23)c(OC)c1 | 0 | 0 | 0 | 0 | 39.1
N=C1S/C(=C\c2ccco2)C(=O)N1c1ccc2c(c1)OCO2 | 0 | 0 | 0 | 0 | 0
Cc1cc(-c2nnc(CSc3nnc(NC(=O)c4ccc(C(C)(C)C)cc4)s3)o2)ccc1[N+](=O)[O-] | 0 | 0 | 0 | 0 | 0
CC1(C)C(=O)OC(c2cccn2-c2ccc([N+](=O)[O-])cc2)C(C)(C)C1=O (stereo not given) | 0 | 0 | 0 | -5.05 | 0
